Assay type in all cases: functional, cell-based
One assay relates to HeLa. The assay can be described thus: Cytotoxicity against human HeLa cells after 72 hrs by MTS assay. Put shortly: (§1)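 HeLa (cervical) and HepG2 (hepatoma) cells kept in high-glucose DMEM with 10% FBS, 5% CO2, 37 °C. Plated at 1 × 10^4 cells/well for 24 h, then treated with graded sample concentrations for 72 h. Viability by MTS reduction over 2 h, measured at 490 nm with 690 nm reference.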

A further assay has as its system HepG2. Kind of assay: Cytotoxicity against human HepG2 cells after 72 hrs by MTS assay. The following applies: for IC50: HepG2, 72 h. Put shortly:
as §1
A general note: Tetrazolium dyes change colour on reduction, which living cells bring about.

A further assay relates to MGC-803. Kind of assay: Cytotoxicity against human MGC803 cells after 72 hrs by MTS assay. The following applies: for IC50: MGC-803, 72 h. Put shortly: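 Gastric MGC-803 line maintained in RPMI-1640 plus 10% FBS, 37 °C, 5% CO2. Cells seeded at 1 × 10^4/well, incubated 24 h, then given medium with varying sample concentrations for 72 h. After 2 h with MTS, absorbance taken at 490 nm (reference 690 nm).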

In the next assay the test system is HL-60. Kind of assay: (§2) Cytotoxicity against human HL60 cells after 72 hrs by MTS assay. Put shortly: (§3)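 HL-60 (human leukemia) grown in RPMI-1640 with 20% FBS at 37 °C, 5% CO2. Seeded at 1 × 10^4 cells/well and left 24 h, then exposed to a range of sample concentrations for 72 h. MTS added for 2 h; absorbance read at 490 nm against a 690 nm reference.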
The next assay deals with RPMI-8226. The assay can be described thus: Cytotoxicity against human RPMI8226 cells after 72 hrs by MTS assay. The following applies: RPMI-8226, 72 h.
A short description of assay [1]: as §2. The conditions noted are these: HL-60, 72 h. Put shortly: as §3

Active and inactive are the calls of the source. The calls are words filed in the database; no cut-off is given here. Peptide text beside a SMILES is read from it. A value given as a limit tells only on which side of the number the result lay.

For `CC[C@H](C)[C@@H]1NC(=O)[C@H](Cc2ccccc2)NC(=O)[C@@H]2CCCN2C(=O)[C@H](Cc2ccccc2)NC(=O)[C@@H]2CCCN2C(=O)[C@@H]2CCCN2C(=O)[C@H](Cc2ccccc2)NC1=O` (cyclo(FIFPPFP)), the inhibition entry in the assay with HeLa, in the assay with HepG2, in the assay on MGC-803 and with HL-60 was “inactive” in each case.

On to `CC[C@H](C)[C@@H]1NC(=O)[C@@H]2CCCN2C(=O)[C@H](Cc2ccccc2)NC(=O)[C@H](Cc2ccc(O)cc2)NC(=O)[C@H]([C@@H](C)CC)NC(=O)[C@@H]2CCCN2C(=O)[C@H](Cc2ccccc2)NC1=O` (cyclo(FPIFPIY)), for which the inhibition result in the assay on HeLa, in the assay with HepG2, in the assay with MGC-803 and in the assay on HL-60 was “inactive” in each case.

For `CC[C@H](C)[C@@H]1NC(=O)[C@@H]2CCCN2C(=O)[C@H](CC(C)C)NC(=O)[C@@H]2CCCN2C(=O)[C@H](CC(C)C)NC(=O)[C@H](Cc2ccc(O)cc2)NC(=O)[C@H](Cc2ccccc2)NC1=O` (cyclo(FYLPLPI)), the inhibition entry with HeLa, in the assay with HepG2, in the assay on MGC-803 and with HL-60 was “inactive” in each case.

A word on the IC50: it is the concentration needed to halve the response being measured. Low values mean greater potency, high ones weaker potency. For the molecule `CC[C@H](C)[C@@H]1NC(=O)[C@H](C(C)C)NC(=O)[C@@H]2CCCN2C(=O)[C@H](Cc2c[nH]c3ccccc23)NC(=O)[C@H](CC(C)C)NC(=O)[C@@H]2CCCN2C(=O)[C@H]([C@@H](C)CC)NC(=O)[C@@H]2CCCN2C1=O` (cyclo(IPIPLWPV)), the half-maximal inhibitory concentration (IC50) with HeLa was 17.3 µM; in the assay on HepG2 it was > 20 µM; in the assay on MGC-803, 9.7 µM; with RPMI-8226, 4.9 µM; in assay [1] it was > 20 µM.

On to `CC[C@H](C)[C@@H]1NC(=O)[C@H](C(C)C)NC(=O)[C@H](CC(N)=O)NC(=O)[C@@H]2CCCN2C(=O)[C@H](CC(C)C)NC(=O)[C@H](CC(C)C)NC(=O)[C@@H]2CCCN2C1=O` (cyclo(IPLLPNV)), for which the inhibition result with HeLa, with HepG2, in the assay on MGC-803 and with HL-60 was “inactive” throughout.

Regarding `COc1cccc2c1C(=O)c1c(O)c3c(c(O)c1C2=O)C[C@@](O)(C(=O)CO)C[C@@H]3O[C@H]1C[C@H](N)[C@H](O)[C@H](C)O1` [DOXORUBICIN], the half-maximal inhibitory concentration (IC50) in the assay with HeLa amounted to 0.5 µM; with HepG2, 0.4 µM; with MGC-803, 0.1 µM; in assay [1] it was 0.2 µM.

Values taken from ChEMBL document CHEMBL3352734, “Reniochalistatins A-E, cyclic peptides from the marine sponge Reniochalina stalagmitis” (J Nat Prod, 2014).
